Measurements as given in ChEMBL document CHEMBL1132971, “New azolidinediones as inhibitors of protein tyrosine phosphatase 1B with antihyperglycemic properties” (J Med Chem, 2000).
pIC50: −log10 of the molar value. Activity calls are given as the source filed them. The calls are words filed in the database; no cut-off is given here.

Experiments:
[1] = biological target: T1, Tyrosine-protein phosphatase non-receptor type 1 (Rattus norvegicus, UniProt P20417); assay: Inhibition of PTPase activity using recombinant r-PTP1B and IR-triphosphopeptide as substrate; ND is no data.
T1 sequence (P20417 whole entry): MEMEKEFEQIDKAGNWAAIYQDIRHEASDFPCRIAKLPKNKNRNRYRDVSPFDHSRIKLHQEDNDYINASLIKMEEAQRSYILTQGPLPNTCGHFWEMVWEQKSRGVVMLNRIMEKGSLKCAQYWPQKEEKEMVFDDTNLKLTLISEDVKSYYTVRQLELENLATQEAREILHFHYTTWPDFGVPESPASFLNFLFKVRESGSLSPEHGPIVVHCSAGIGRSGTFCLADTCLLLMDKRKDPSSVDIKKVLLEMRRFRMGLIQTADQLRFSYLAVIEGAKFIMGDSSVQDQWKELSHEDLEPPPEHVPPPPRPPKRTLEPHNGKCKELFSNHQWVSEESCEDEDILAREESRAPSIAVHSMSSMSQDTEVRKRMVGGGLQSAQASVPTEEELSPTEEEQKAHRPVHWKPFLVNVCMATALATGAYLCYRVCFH
In short: (§1)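 Rat recombinant PTP1B in 33 mM TRIS-HCl, 2 mM EDTA, 50 mM β-mercaptoethanol, pH 7.4 (about 1000-2000 nmol/min/mg). Preincubated 10 min at 37 °C with or without compound in HEPES buffer pH 7.4. Released phosphate read by malachite green-ammonium molybdate at 650 nm against a phosphate standard. Quadruplicates. IC50 by four-parameter logistic fit.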

[2] = tested on: Mus musculus; assay: Evaluated in vivo for their ability to decrease plasma glucose levels in diabetic C57BL/KsJ db/db mouse at a dose 100 mg/kg/day; NS is non significant; assay type: functional, organism-based
In short: (§2)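 Diabetic db/db or ob/ob mice dosed orally once daily for 4 days. Plasma glucose and insulin reported as percent change from a vehicle-treated group. 4-6 mice per group. Significance set at p < 0.05 or p < 0.01 versus vehicle; NS means generally less than -15% change.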

[3] = biological target: T2, Tyrosine-protein phosphatase non-receptor type 1 (Rattus norvegicus) (UniProt P20417); assay: Inhibition of PTPase (PTP1B) activity in rat hepatic membrane at 50 uM concentration, using pNPP as the substrate; assay type: cell membranes; details: Liver
T2 sequence (whole entry): T1 sequence (P20417 whole entry)
In short: (§3)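 Liver membranes from male Sprague-Dawley rats (100-150 g), about 30 µg protein per well. Preincubated 10 min at 37 °C with compound in 1.25% DMSO in 50 mM HEPES pH 7.4. Then 6.33 mM pNPP for 30 min at 37 °C, stopped with NaOH. p-Nitrophenol read at 410 nm. Run in triplicate. Reported as percent of untreated control.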

[4] = biological target: T3, Tyrosine-protein phosphatase non-receptor type 1 (Mus musculus) (UniProt P35821); assay: Ability to decrease plasma insulin levels in mouse at a dose 100 mg/kg/day; assay type: functional, organism-based; in short: as §2
T3 sequence (whole entry): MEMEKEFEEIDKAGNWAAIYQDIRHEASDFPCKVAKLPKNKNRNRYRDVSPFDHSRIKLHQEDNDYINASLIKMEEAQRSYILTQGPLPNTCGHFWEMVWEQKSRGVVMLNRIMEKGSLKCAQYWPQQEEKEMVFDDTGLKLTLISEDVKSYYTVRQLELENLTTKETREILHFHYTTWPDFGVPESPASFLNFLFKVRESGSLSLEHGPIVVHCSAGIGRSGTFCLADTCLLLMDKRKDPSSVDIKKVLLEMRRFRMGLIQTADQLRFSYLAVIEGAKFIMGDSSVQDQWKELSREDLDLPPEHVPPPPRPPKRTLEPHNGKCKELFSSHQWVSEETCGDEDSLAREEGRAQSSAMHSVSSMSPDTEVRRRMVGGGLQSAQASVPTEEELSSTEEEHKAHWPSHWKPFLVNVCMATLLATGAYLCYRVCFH

[5] = biological target: T3, Tyrosine-protein phosphatase non-receptor type 1 (Mus musculus); assay: In vivo ability to decrease plasma glucose levels in diabetic C57BL/KsJ ob/ob mouse at a dose 100 mg/kg/day; assay type: functional, organism-based; in short: as §2
[6] = tested on: Mus musculus; assay: Evaluated in vivo for their ability to decrease plasma glucose levels in diabetic C57BL/KsJ db/db mouse at a dose 100 mg/kg/day.; assay type: functional; in short: as §2
[7] = tested on: Mus musculus; assay: Evaluated in vivo for their ability to decrease plasma glucose levels in diabetic C57BL/KsJ db/db mouse at a dose 100 mg/kg/day.,*p indicates <0.05; assay type: functional
In short: (§4)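 Mice dosed orally once daily for 4 days; plasma glucose and insulin measured and expressed as percent change versus a vehicle-treated group (mean ± SE, 4-6 mice/group). NS is generally less than -15% change. Significance is versus vehicle-treated mice.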

[8] = biological target: T1, Tyrosine-protein phosphatase non-receptor type 1; assay: Inhibition of PTPase activity using recombinant r-PTP1B as the enzyme and IR-triphosphopeptide as substrate; in short: as §1
[9] = biological target: T1, Tyrosine-protein phosphatase non-receptor type 1; assay: Inhibition of PTPase activity in rat hepatic membrane at a concentration of 50 uM using pNPP as the substrate; assay type: cell membranes, Liver; in short: as §3
[10] = biological target: T4, Tyrosine-protein phosphatase non-receptor type 1 (Homo sapiens, UniProt P18031); assay: Concentration required to inhibit PTPase activity, recombinant Protein Tyrosine Phosphatase 1b as the enzyme; in short: as §1
T4 sequence (P18031 whole entry): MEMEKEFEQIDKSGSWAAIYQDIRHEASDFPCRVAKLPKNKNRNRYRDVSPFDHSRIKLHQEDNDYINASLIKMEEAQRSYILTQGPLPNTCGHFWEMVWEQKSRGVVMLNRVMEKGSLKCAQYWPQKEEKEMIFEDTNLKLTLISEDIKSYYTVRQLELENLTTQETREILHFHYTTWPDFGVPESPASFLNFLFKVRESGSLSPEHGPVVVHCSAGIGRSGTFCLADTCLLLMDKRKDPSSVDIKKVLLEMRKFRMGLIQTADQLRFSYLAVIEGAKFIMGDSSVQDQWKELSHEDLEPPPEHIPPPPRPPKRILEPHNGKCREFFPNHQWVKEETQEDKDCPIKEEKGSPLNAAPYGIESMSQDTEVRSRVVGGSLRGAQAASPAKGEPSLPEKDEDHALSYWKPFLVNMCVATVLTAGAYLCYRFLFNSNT

[11] = tested on: Mus musculus; assay: Evaluated in vivo for their ability to decrease plasma glucose levels in diabetic C57BL/KsJ db/db mouse at a dose 100 mg/kg/day, *p indicates <0.05; assay type: functional; in short: as §4
[12] = biological target: T2, Tyrosine-protein phosphatase non-receptor type 1 (Rattus norvegicus); assay: Inhibition of PTPase activity using recombinant r-PTP1B as the enzyme and IR-triphosphopeptide as substrate at 50 uM; in short: as §1
[13] = tested on: Mus musculus; assay: Evaluated in vivo for their ability to decrease plasma glucose levels in diabetic C57BL/KsJ ob/ob mouse at a dose 100 mg/kg/day, **p indicates <0.01; assay type: functional; in short: as §4
[14] = tested on: Mus musculus; assay: Evaluated for their ability to decrease plasma insulin levels in mouse at a dose 100 mg/kg/day, **p indicates <0.01; assay type: functional; in short: as §2
[15] = biological target: T2, Tyrosine-protein phosphatase non-receptor type 1 (Rattus norvegicus); assay: Inhibition of PTPase activity using recombinant Protein-tyrosine phosphatase 1B as the enzyme and IR-triphosphopeptide as substrate at 50 uM
In short: (§5)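 Recombinant rat PTP1B (human 321-aa form assayed the same way), activity about 1000-2000 nmol/min/mg, preincubated with compound for 10 min at 37 °C in HEPES pH 7.4. The reaction is started with 50 µM triphosphorylated insulin receptor 1142-1153 dodecapeptide and run 30 min at 37 °C. Released phosphate read by malachite green-molybdate at 650 nm, in quadruplicate. Result is percent inhibition versus control.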

[16] = biological target: T2, Tyrosine-protein phosphatase non-receptor type 1 (Rattus norvegicus); assay: Inhibition of Protein-tyrosine phosphatase 1B activity in rat hepatic membrane at a concentration of 50 uM using pNPP as the substrate; assay type: cell membranes; details: Liver; in short: as §3
[17] = tested on: Mus musculus; assay: Evaluated in vivo for their ability to decrease plasma glucose levels in diabetic C57BL/KsJ db/db mouse at a dose 100 mg/kg/day. *p indicates <0.05; assay type: functional; in short: as §4
[18] = biological target: T2, Tyrosine-protein phosphatase non-receptor type 1 (Rattus norvegicus); assay: Inhibition of PTPase activity using recombinant r-PTP1B as the enzyme and IR-triphosphopeptide as substrate at 10 uM; in short: as §5

Compound	inhibition [3] [%]	Decrease [4]	Decrease [5]	also measured
C/C(=C\Cn1oc(=O)[nH]c1=O)c1cccc(OCCc2nc(-c3ccccc3)oc2C)c1	45	Not significant	Not significant	pIC50 [8]: 4.62; Decrease [6]: 38%
CCCC/C(=C\Cn1oc(=O)[nH]c1=O)c1cccc(Oc2cc(Cl)cc(Cl)c2)c1				pIC50 [8]: 5.80; Inhibition % [9]: 23%
C/C(=C\CC1OC(=O)NC1=O)c1cccc(OCc2nc(-c3ccccc3)oc2C)c1 (centres undefined)	23	Not significant	Not significant	IC50 [1]: Not significant; Decrease [6]: 18%
C/C(=C\Cn1oc(=O)[nH]c1=O)c1ccc2oc(Cc3nc(-c4ccc(C(F)(F)F)cc4)oc3C)cc2c1	57			Decrease [11]: 31%; inhibition [12]: 53%
Cc1oc(-c2ccc(Cl)cc2)nc1COc1cccc(/C=C/C(C)n2oc(=O)[nH]c2=O)c1 (centres undefined)	33	Not significant	Not significant	IC50 [1]: Not significant; Decrease [6]: 20%
Cc1oc(-c2ccc(C(F)(F)F)cc2)nc1COc1cccc(/C(=C/Cn2oc(=O)[nH]c2=O)c2ccc(F)cc2)c1				Decrease [13]: 34%; Decrease [14]: 38%; Inhibition % [9]: 28%; inhibition [12]: 1.2%
Cc1oc(-c2ccc(C(F)(F)F)cc2)nc1COc1cccc(CCCn2oc(=O)[nH]c2=O)c1	54	Not significant	Not significant	Decrease [11]: 21%; inhibition [12]: 4.3%
CCC/C(=C/Cn1oc(=O)[nH]c1=O)c1cccc(OCc2nc(-c3ccc(C(F)(F)F)cc3)oc2C)c1	58	Not significant	Not significant	Decrease [7]: 55%; IC50 [1]: Not significant
C/C(=C\Cc1nnn[nH]1)c1cccc(OCc2nc(-c3ccc(OC(F)(F)F)cc3)oc2C)c1	29			pIC50 [10]: 4.89
CC/C(=C/Cn1oc(=O)[nH]c1=O)c1cccc(OCc2nc(-c3ccc(C(F)(F)F)cc3)oc2C)c1		Not significant	Not significant	Decrease [11]: 65%; inhibition [15]: 80%; inhibition [16]: 56%
CCCCc1oc2ccccc2c1COc1cccc(/C(C)=C/Cn2oc(=O)[nH]c2=O)c1				pIC50 [8]: 5.57; Inhibition % [9]: 33%
Cc1oc(-c2ccc(C(F)(F)F)cc2)nc1COc1cccc(C2CC2Cn2oc(=O)[nH]c2=O)c1 (centres undefined)	51	Not significant	Not significant	inhibition [18]: 28%; Decrease [17]: 36%

The next lines start with results.

inhibition [3] [%]	Decrease [4]	Decrease [5]	Compound	also measured
49	Not significant	Not significant	Cc1oc(-c2ccc(C(F)(F)F)cc2)nc1COc1cccc(/C=C/Cn2oc(=O)[nH]c2=O)c1	IC50 [1]: Not significant; Decrease [2]: inactive
37	Not significant	Not significant	C/C(=C\CC1OC(=O)NC1=O)c1cccc(OCc2nc(-c3ccc(OCC(F)(F)F)cc3)oc2C)c1 (centres undefined)	IC50 [1]: Not significant; Decrease [6]: inactive
58	Not significant	Not significant	CC/C(=C\c1cccc(OCc2nc(-c3ccc(C(F)(F)F)cc3)oc2C)c1)n1oc(=O)[nH]c1=O	Decrease [7]: 24%; IC50 [1]: Not significant
57			CCCCCCCC/C(=C/Cn1oc(=O)n(CC(=O)O)c1=O)c1cccc(OCc2nc(-c3ccc(C(F)(F)F)cc3)oc2C)c1	pIC50 [10]: 6.80
52	Not significant	Not significant	C/C(=C\Cn1oc(=O)[nH]c1=O)c1cccc(OCc2nc(-c3ccc(OCC(F)(F)F)cc3)oc2C)c1	Decrease [11]: 44%; IC50 [1]: Not significant
63	Not significant	Not significant	C/C(=C\Cn1oc(=O)[nH]c1=O)c1ccc(OCCc2nc(-c3ccc(C(F)(F)F)cc3)oc2C)cc1	pIC50 [8]: 5.80; Decrease [2]: inactive
	Not significant	Not significant	Cc1oc(-c2ccc(C(F)(F)F)cc2)nc1COc1cccc(/C(=C/Cn2oc(=O)[nH]c2=O)c2ccc(Cl)cc2)c1	Inhibition % [9]: 27%; inhibition [12]: 1.4%
24			Cc1oc(-c2ccc(C(F)(F)F)cc2)nc1COc1cccc(/C(=C/Cn2oc(=O)n(CC(=O)O)c2=O)c2ccccc2)c1	pIC50 [10]: 6.07
27	Not significant	Not significant	C/C(=C\CC1OC(=O)NC1=O)c1cccc(OCc2nc(-c3ccc(OC(F)(F)F)cc3)oc2C)c1 (centres undefined)	pIC50 [8]: 4.34; Decrease [17]: 40%
63			CCCC/C(=C\Cn1oc(=O)n(CC(=O)O)c1=O)c1cccc(Oc2cc(Cl)cc(Cl)c2)c1	pIC50 [10]: 5.89
64			CCCCCCCCC(=CCn1oc(=O)n(CC(=O)O)c1=O)c1cccc(OCc2nc(-c3ccc(C(F)(F)F)cc3)oc2C)c1	pIC50 [10]: 6.92
31			CCCC/C(=C\Cn1oc(=O)n(CC(=O)O)c1=O)c1cccc(OCc2cc(Cl)cc(Cl)c2)c1	pIC50 [10]: 4.32
76			CCCC/C(=C\Cn1oc(=O)[nH]c1=O)c1cccc(OCc2nc(-c3ccc(C(F)(F)F)cc3)oc2-c2ccccc2)c1	pIC50 [10]: 6.43
